Experimental data collected from several papers.
Lines come from different studies, so protocols differ.
Observed: cell growth or viability

COc1ccc(NC(=O)Nc2ccc(-c3cn(Cc4ccc(C)cc4)nn3)cc2)cc1 has a viability of 64.7% (Huh-7; CCK-8; 50 µM; 72 h).
O=[N+]([O-])c1cc(I)c(O)c(C=NNc2ccc(Br)cc2)c1 gave an IC50 of 11.4 µM (HEK-293T; MTT; 24 h).
For O=C(Nc1ccc(Cl)cc1)Nc1cccc(-c2cn(Cc3cccc(Br)c3)nn2)c1, the viability was 14.5% (Huh-7; CCK-8; 50 µM; 72 h).
O=c1[nH]cc(F)c(=O)[nH]1 gave an inhibition of 81.4% (LX-2; MTS; 50 µM; 72 h).
For O=C(Nc1ccc(-c2cn(Cc3ccc(Br)cc3)nn2)cc1)Nc1ccccc1Br, the viability was 70.8% (Huh-7; CCK-8; 50 µM; 48 h).
With COc1ccc(NC(=O)NCc2cn(Cc3ccccc3C)nn2)cc1 the viability was 86.8% (Huh-7; CCK-8; 50 µM; 72 h).
The viability of O=C(Nc1cccc(-c2cn(Cc3ccc(Br)cc3)nn2)c1)Nc1ccccc1Br is reported as 61.2% (Huh-7; CCK-8; 50 µM; 48 h).
For O=C(Nc1ccc(-c2ccccc2)cc1)c1cnn(-c2ccc([N+](=O)[O-])cc2)c1C(F)(F)F, the inhibition was 12.4% (LX-2; MTS; 50 µM; 72 h).
The viability of O=C(Nc1ccc(Cl)cc1)Nc1ccc(-c2cn(Cc3cccc(Cl)c3)nn2)cc1 is reported as 70.4% (Huh-7; CCK-8; 50 µM; 72 h).
COc1ccc(NC(=O)Nc2cccc(-c3cn(Cc4ccccc4C)nn3)c2)cc1 has a viability of 10.5% (Huh-7; CCK-8; 50 µM; 72 h).
O=C(NCc1cn(Cc2cccc(Cl)c2)nn1)Nc1ccc(Cl)cc1 gave a viability of 86.1% (Huh-7; CCK-8; 50 µM; 48 h).
Cc1nc(Nc2ncc(C(=O)Nc3c(C)cccc3Cl)s2)cc(N2CC[C@H](O)C2)n1 has an inhibition of 15% (Ramos; ATP luminescence; 10 µM; 72 h).
